In ChEMBL document CHEMBL1772999, “Synthesis and biological evaluation of 2,4,5-substituted pyrimidines as a new class of tubulin polymerization inhibitors” (J Med Chem, 2011) one finds IC50, EC50 and Activity data, which are given here for 25 compounds.

Active and inactive are the calls of the source. No cut-off for these calls is given here.

One test has as its system Bel-7402. Put plainly: Antiproliferative activity against human Bel7402 cells after 72 hrs by sulforhodamine B assay. In kind it is functional, cell-based. The following applies: Bel-7402, 72 h. The method in brief:
(§1)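 SRB survival assay: cells seeded in 96-well plates, exposed to a range of compound concentrations for 72 h, fixed with 10% TCA 1 h at 4 °C, stained with 0.4% (w/v) SRB 20 min at room temperature, washed with 1% acetic acid, dye solubilized in 10 mM Tris, absorbance at 510 nm.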

The target in another test is Tubulin (Sus scrofa, UniProt P02554+P02550). Put plainly: Inhibition of pig brain tubulin polymerization by spectrophotometry. A digest of the protocol:
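Pig brain microtubule protein from three assembly/disassembly cycles, tubulin purified by phosphocellulose chromatography. Polymerization in PEM buffer (100 mM PIPES, 1 mM EGTA, 1 mM MgCl2) with 1 mM GTP and 5% glycerol at 37 °C, followed by light scattering at 340 nm.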

The test system of a further test is HT-29. Description: Antiproliferative activity against human HT-29 cells after 72 hrs by sulforhodamine B assay. In kind it is functional, cell-based. The following applies: HT-29, 72 h. The method in brief: as §1
The test system of another test is SK-OV-3. Description: Antiproliferative activity against human SKOV3 cells after 72 hrs by sulforhodamine B assay. In kind it is functional, cell-based. The following applies: SK-OV-3, 72 h. A digest of the protocol:
as §1

In a further test the test system is NCI-H460. Description: Antiproliferative activity against human NCI-H460 cells after 72 hrs by sulforhodamine B assay. The test is classed as functional, cell-based. The following applies: NCI-H460, 72 h. A digest of the protocol:
as §1

The test system of the next test is KB. Put plainly: Cell cycle arrest in human KB cells assessed as accumulation of cells at G2/M phase after 24 hrs by propidium iodide-based FACScan. In kind it is functional. The method in brief:
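Subconfluent KB cells exposed to a range of concentrations for 24 h. Adherent plus detached cells collected by trypsinization, fixed overnight in 70% ethanol, stained 30 min at 37 °C with propidium iodide 50 μg/mL plus DNase-free RNase A 50 μg/mL. 10000 cells per group analyzed by flow cytometry.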

The subject of another test is A-431. Description: Antiproliferative activity against human A431 cells after 72 hrs by sulforhodamine B assay. In kind it is functional, cell-based. Conditions: A-431, 72 h. The method in brief:
as §1

The subject of another test is A549. Description: Antiproliferative activity against human A549 cells after 72 hrs by sulforhodamine B assay. In kind it is functional, cell-based. The following applies: A549, 72 h. The method in brief:
as §1

Another test has as its target Tubulin (Sus scrofa) (UniProt P02554+P02550). Description: Displacement of colchicine from pig brain tubulin at 25 uM after 60 mins by fluorescence assay. A digest of the protocol: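 Tubulin (3 μM) preincubated with colchicine (3 μM) 30 min at 37 °C, then compound added (0–25 μM). Fluorescence spectra (excitation 365 nm, emission 435 nm) recorded after 60 min at 37 °C, buffer blank subtracted.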

Chain of Tubulin (Sus scrofa) (P02550 whole entry, looked up): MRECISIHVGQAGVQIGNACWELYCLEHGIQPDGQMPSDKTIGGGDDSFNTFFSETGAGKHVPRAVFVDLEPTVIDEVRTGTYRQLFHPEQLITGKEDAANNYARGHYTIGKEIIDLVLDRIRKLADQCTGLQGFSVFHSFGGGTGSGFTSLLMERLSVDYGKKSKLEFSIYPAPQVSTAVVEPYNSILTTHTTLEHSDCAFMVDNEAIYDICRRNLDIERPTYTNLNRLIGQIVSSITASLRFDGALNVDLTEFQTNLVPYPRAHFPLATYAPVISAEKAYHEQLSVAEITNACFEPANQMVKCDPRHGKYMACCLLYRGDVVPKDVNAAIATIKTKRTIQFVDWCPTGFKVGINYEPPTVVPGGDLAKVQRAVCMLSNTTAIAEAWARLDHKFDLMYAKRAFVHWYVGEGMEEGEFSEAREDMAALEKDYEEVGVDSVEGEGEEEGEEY
Chain of Tubulin (Sus scrofa) (P02554 whole entry, looked up): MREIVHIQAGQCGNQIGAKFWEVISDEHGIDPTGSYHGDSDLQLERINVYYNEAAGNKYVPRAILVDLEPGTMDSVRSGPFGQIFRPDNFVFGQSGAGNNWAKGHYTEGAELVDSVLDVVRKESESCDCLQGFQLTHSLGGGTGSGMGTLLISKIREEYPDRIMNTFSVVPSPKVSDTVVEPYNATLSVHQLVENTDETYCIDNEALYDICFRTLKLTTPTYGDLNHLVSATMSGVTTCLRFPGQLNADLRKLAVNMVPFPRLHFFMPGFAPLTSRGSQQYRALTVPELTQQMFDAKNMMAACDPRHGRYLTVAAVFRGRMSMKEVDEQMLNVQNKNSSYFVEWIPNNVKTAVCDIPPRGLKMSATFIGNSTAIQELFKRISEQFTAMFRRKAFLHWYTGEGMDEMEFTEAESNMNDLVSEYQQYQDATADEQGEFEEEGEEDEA

Consider `Nc1ncc(-c2ccc3[nH]ccc3c2)c(-c2ccccc2O)n1`, for which the concentration for half-maximal inhibition (IC50) in the test with Bel-7402 was above 10 µM; at Tubulin it was above 50 µM.

Consider `CCn1ccc2c(-c3cnc(N)nc3-c3ccccc3O)cccc21`, for which the values for the IC50 in the test with Bel-7402 and at Tubulin were 1 µM and above 50 µM, respectively.

Take `Nc1ncc(-c2ccc(N3CCOCC3)cc2)c(-c2ccccc2O)n1`: the results for the IC50 with Bel-7402 and on Tubulin were above 10 µM and above 50 µM, respectively.

On to `CCn1ccc2cc(-c3cnc(N)nc3-c3ccc(OC)c(OC)c3O)ccc21`, for which the IC50 is above 10 µM with Bel-7402 and above 50 µM against Tubulin.

On to `CC(=O)O[C@H]1C(=O)[C@@]2(C)[C@H]([C@H](OC(=O)c3ccccc3)[C@]3(O)C[C@H](OC(=O)[C@H](O)[C@@H](NC(=O)c4ccccc4)c4ccccc4)C(C)=C1C3(C)C)[C@]1(OC(C)=O)CO[C@@H]1C[C@@H]2O` [PACLITAXEL], for which the 50% inhibitory concentration (IC50) turned out to be 0.0061 µM in the test with HT-29, 0.0145 µM with SK-OV-3, 0.0146 µM in the test on NCI-H460 and 0.0092 µM in the test on A-431. Also, in the test with KB, the concentration for a half-maximal effect (EC50) is 0.002 µM.

Take `CCn1ccc2ccc(-c3cnc(N)nc3-c3ccccc3O)cc21`: the IC50 in the test with Bel-7402 was above 10 µM; on Tubulin, above 50 µM.

For `Cn1ccc2cc(-c3cnc(N)nc3-c3ccccc3O)ccc21`, the 50% inhibitory concentration (IC50) with Bel-7402 came out at 0.05 µM; in the test with HT-29 it was 0.0308 µM; in the test on SK-OV-3, 0.0692 µM; in the test on NCI-H460, 0.0205 µM; on Tubulin, 0.92 µM; in the test with A-431, 0.0217 µM. In the test with A549, the concentration for half-maximal inhibition (IC50) was 0.0482 µM.

Regarding `Nc1ncc(-c2ccc(N3CCCC3)cc2)c(-c2ccccc2O)n1`, the half-maximal inhibitory concentration (IC50) in the test with Bel-7402 was above 10 µM; against Tubulin, above 50 µM.

Regarding `CCN(CC)c1ccc(-c2cnc(N)nc2-c2ccccc2O)cc1`, the IC50 turned out to be 0.1 µM in the test on Bel-7402; 0.0954 µM in the test on HT-29; 0.171 µM with SK-OV-3; 0.057 µM in the test on NCI-H460; 5.57 µM on Tubulin; 0.0766 µM in the test with A-431. Besides, the IC50 in the test with A549 came out at 0.241 µM.

Consider `CCC1=C[C@@H]2CN(C1)Cc1c([nH]c3ccccc13)[C@@](C(=O)OC)(c1cc3c(cc1OC)N(C)[C@H]1[C@@](O)(C(=O)OC)[C@H](OC(C)=O)[C@]4(CC)C=CCN5CC[C@]31[C@@H]54)C2` [VINORELBINE], for which the IC50 in the test on HT-29 is 0.0119 µM; with SK-OV-3, 0.0267 µM; in the test on NCI-H460, 0.0437 µM; with A-431 it was 0.06 µM; in the test on A549, 0.0646 µM. The result on Tubulin (Sus scrofa) was inactive. Moreover, the EC50 in the test on KB was determined as 0.006 µM.

Consider `CC(C)n1ccc2cc(-c3cnc(N)nc3-c3ccccc3O)ccc21`, for which the half-maximal inhibitory concentration (IC50) turned out to be 0.08 µM with Bel-7402; 0.917 µM with HT-29; 0.76 µM with SK-OV-3; 0.485 µM in the test with NCI-H460; 5 µM against Tubulin; 0.76 µM in the test on A-431. The IC50 in the test with A549 was found to be 1.31 µM.

Consider `CCn1ccc2cc(-c3cnc(N)nc3-c3ccccc3O)cnc21`, for which the concentration for half-maximal inhibition (IC50) is 1 µM in the test with Bel-7402 and above 50 µM against Tubulin.

As for `CN1CCN(Cc2ccc(-c3cnc(N)nc3-c3ccccc3O)cc2)CC1`, the IC50 is above 10 µM in the test with Bel-7402 and above 50 µM against Tubulin.

As to `CN(C)Cc1ccc(-c2cnc(N)nc2-c2ccccc2O)cc1`, the concentration for half-maximal inhibition (IC50) in the test on Bel-7402 is above 10 µM; against Tubulin it was above 50 µM.

Take `Nc1ncc(-c2ccc(CN3CCOCC3)cc2)c(-c2ccccc2O)n1`: the IC50 in the test on Bel-7402 is above 10 µM; on Tubulin it was above 50 µM.

Turning to `CCn1ccc2cc(-c3cnc(N)nc3-c3ccccc3O)ccc21`, the half-maximal inhibitory concentration (IC50) in the test on Bel-7402 is 0.016 µM; in the test with HT-29, 0.0282 µM; in the test with SK-OV-3, 0.032 µM; with NCI-H460, 0.019 µM; on Tubulin it was 0.79 µM; with A-431 it was 0.0203 µM. In the test with A549, this compound yielded an IC50 of 0.062 µM. At Tubulin (Sus scrofa), the result was Active. Further, the concentration for a half-maximal effect (EC50) in the test on KB is 0.02 µM.

With `Nc1ncc(-c2ccc(N3CCCCC3)cc2)c(-c2ccccc2O)n1`, the IC50 with Bel-7402 is above 10 µM; against Tubulin, above 50 µM.

With `CCn1ccc2cc(-c3cnc(N)nc3-c3cc(OC)ccc3O)ccc21`, the IC50 in the test on Bel-7402 was above 10 µM; on Tubulin, above 50 µM.

Consider `Nc1ncc(-c2ccc(CN3CCCCC3)cc2)c(-c2ccccc2O)n1`, for which the half-inhibitory concentration (IC50) is above 10 µM with Bel-7402 and above 50 µM against Tubulin.

In turn, `CCN(C)c1ccc(-c2cnc(N)nc2-c2ccccc2O)cc1` registered a 50% inhibitory concentration (IC50) against Tubulin of 2.35 µM.

Take `COc1cc2c(c(OC)c1OC)-c1ccc(OC)c(=O)cc1[C@@H](NC(C)=O)CC2` [COLCHICINE]: the IC50 in the test with Bel-7402 came to 0.04 µM; with HT-29, 0.0219 µM; with SK-OV-3, 0.0712 µM; in the test on NCI-H460, 0.0506 µM; in the test with A-431 it was 0.0532 µM; with A549, 0.037 µM. The 50% effective concentration (EC50) in the test with KB was determined as 0.01 µM.

In the case of `CCn1ccc2cc(-c3cnc(N)nc3-c3cc(F)ccc3O)ccc21`, the half-inhibitory concentration (IC50) in the test with Bel-7402 came to 0.01 µM; in the test with HT-29 it was 0.0418 µM; in the test with SK-OV-3 it was 0.0561 µM; in the test on NCI-H460, 0.0258 µM; at Tubulin it was 0.8 µM; in the test with A-431, 0.0454 µM. Further, in the test on A549, the midpoint of inhibition, the IC50, lay at 0.0704 µM.

Consider `CCn1ccc2cc(-c3cnc(N)nc3-c3cc(OC)c(OC)cc3O)ccc21`, for which the IC50 in the test on Bel-7402 was above 10 µM; against Tubulin, above 50 µM.

For the compound `CN1CCN(c2ccc(-c3cnc(N)nc3-c3ccccc3O)cc2)CC1`, the figures for the concentration for half-maximal inhibition (IC50) with Bel-7402 and against Tubulin were above 10 µM and above 50 µM, respectively.

For `CCn1ccc2cc(-c3cnc(N)nc3-c3ccc(OC)cc3O)ccc21`, the values for the IC50 in the test on Bel-7402 and against Tubulin were above 10 µM and above 50 µM, respectively.
